From PubChem BioAssay AID624466 (The Scripps Research Institute Molecular Screening Center, 2012)
Screen size: about 360,000 compounds; about 5,400 (1.5%) were called active. The entries come from a sample that favours actives as a whole. Unmarked numbers belong to inactive results.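 Rule for the calls: active = inhibition above a per-plate cutoff, the mean inhibition of test compounds on that plate plus 3 SD (cut at about 49% in these data); inactive = the rest.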

What follows are molecules tested against Trace amine-associated receptor 1 (Homo sapiens) (UniProt Q96RJ0) (assay: human TAAR1 antagonists, primary screen, Fluo-8 calcium fluorescence, CHO RD-HGA16 cells (AID 624466;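 note: 0% = DMSO plus EC80 beta-PEA response and 100% = DMSO alone without agonist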)). Settings: CHO RD-HGA16 TAAR1, Fluo-8 calcium fluorescence, antagonist; at 3 µM; active compounds read high.
Trace amine-associated receptor 1 (Homo sapiens), sequence (Q96RJ0 whole entry, looked up): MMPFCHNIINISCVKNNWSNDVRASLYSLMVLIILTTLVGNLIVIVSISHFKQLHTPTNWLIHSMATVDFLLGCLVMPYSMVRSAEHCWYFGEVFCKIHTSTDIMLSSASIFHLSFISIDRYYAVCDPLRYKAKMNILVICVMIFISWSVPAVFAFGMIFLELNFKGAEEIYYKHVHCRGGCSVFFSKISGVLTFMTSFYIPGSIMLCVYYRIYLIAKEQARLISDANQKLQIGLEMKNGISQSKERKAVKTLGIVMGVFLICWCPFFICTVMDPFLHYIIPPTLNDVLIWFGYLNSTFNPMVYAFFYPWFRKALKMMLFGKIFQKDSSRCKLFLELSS
Summary of the method: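 Assay system: CHO-derived RD-HGA16 cells stably expressing human TAAR1 plus Gα16. Timing: 140 s kinetic read after compound, 140 s after agonist. Technique: kinetic Fluo-8 calcium fluorescence measurement. Measure: % inhibition of agonist calcium response.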

Row | SMILES | inhibition
1 | C=CC1=CCN(S(=O)(=O)C(C)(C)C)[C@@H]1CCO | -20.8%
2 | Cc1ccc(C2CC(c3cccc(NS(C)(=O)=O)c3)=NN2S(C)(=O)=O)cc1 (stereo unspecified) | 0.27%
3 | NS(=O)(=O)c1ccc(CCNC(=O)c2ccc(Cl)c(S(=O)(=O)N3CCCCCC3)c2)cc1 | 48.9% (active)
4 | CC(NC(=O)Nc1ccccc1)c1ccccc1 (stereo unspecified) | 8.89%
5 | C=CC[C@@H](CC(=O)N[C@H](CO)Cc1ccccc1)C(=O)N[C@H](C)COC(=O)[C@@H](CC=C)Cc1ccc(F)cc1 | 38%
6 | Cc1ccc(F)cc1S(=O)(=O)Nc1cccc(C(=O)N2CCCC(C(N)=O)C2)c1 (stereo unspecified) | -13.3%
7 | O=C(NNS(=O)(=O)c1ccc(F)cc1)C1CCCCC1 | -20.9%
8 | COc1ccc(-c2nc3cnccn3c2NC(C)(C)CC(C)(C)C)cc1O | 48.6% (active)
9 | Cc1ccc(S(=O)(=O)N(CC(=O)NCc2ccco2)c2ccccc2C)cc1 | 5.84%
10 | O=C(NNC(=S)NCc1ccccc1)c1ccc(OC(F)F)cc1 | -12.5%
11 | CCN1CCN(c2nc(Nc3cc(OC)ccc3OC)nc(Nc3cc(OC)ccc3OC)n2)CC1 | -14.1%
12 | COc1ccc(C(C(=O)NCc2ccccc2)N(Cc2cccs2)C(=O)c2cnccn2)cc1 (stereo unspecified) | 53.3% (active)
13 | COc1cc(OC)nc(N/N=C(\c2ccccc2)c2ccncc2)n1 | 5.98%
14 | CCOc1cc(N2CCOCC2)c(OCC)cc1NC(=O)COc1cccc2cccnc12 | 56.4% (active)
15 | COC(=O)C1=C(C(=O)OC)C2C=C(C(C)C)C1C(=O)C2(C)O (stereo unspecified) | -37.3%
16 | Cc1cc(NCCc2c[nH]c3ccccc23)ccc1Oc1cccnc1 | 21.6%
17 | OC(c1ccccc1)(c1ccccc1)C1CCN(CCCOc2ccccc2)CC1 | 19.2%
18 | O=C(NCc1ccccc1)[C@H]1CCCN1C(=O)[C@@H]1CCCN1C(=O)c1ccc(Cl)cc1Cl | -4.49%
19 | COc1ccc(CCNCc2c(-c3ccccc3)n(C)c3ccccc23)cc1 | 25%
20 | C=CC[C@@H](CC(=O)N[C@H](CO)Cc1ccccc1)C(=O)N[C@@H](COC(=O)[C@@H](CC=C)Cc1ccc(F)cc1)Cc1c[nH]c2ccccc12 | 9.92%
21 | CCCCCCN1CCN(C2CN(Cc3cn(Cc4ccc(F)cc4)nn3)S(=O)(=O)C2)CC1 (stereo unspecified) | -26.8%
22 | Oc1ccccc1N1CCN(C(=S)NCc2ccccc2)CC1 | 3.27%
23 | COC(=O)c1ccc2c(c1)S(=O)(=O)NC2C (stereo unspecified) | 4.99%
24 | CNC(=O)CSc1nnc(CCc2ccccc2)n1-c1ccccc1 | 10.8%
25 | O=C(Nc1ccc(Br)cc1)C1CCC(=O)N1Cc1ccccc1Cl (stereo unspecified) | 11.4%
26 | COc1cccc(CNC(=O)[C@H]2CCCN2C(=O)[C@H]2CCCN2C(=O)c2ccc(F)cc2)c1 | -14.1%

Row | SMILES | inhibition
27 | C=CCN1C(=O)C2(OCCCO2)c2cccc(Cl)c21 | 3.13%
28 | C=CCC[C@H](Cc1ccc(F)cc1)C(=O)OC[C@H](C)NC(=O)[C@H](CC=C)CC(=O)N(CCO)Cc1ccccc1 | 55.4% (active)
29 | CC1(C)OC(=O)C2=C(CC(CCc3ccccc3)OC2c2ccc(Cl)cc2)O1 (stereo unspecified) | 18.9%
30 | CCC(c1nc2ccccc2[nH]1)n1c(=O)c(-c2cccs2)nc2ccccc21 (stereo unspecified) | -2.04%
31 | O=C(NCCc1ccccc1)C1CC1 | 1.61%
32 | C/C(=N\Nc1ccccc1)c1cccs1 | 8.01%
33 | COC(=O)Cc1nnn2c1[C@H](C)[C@H](c1ccccc1[N+](=O)[O-])OCC2 | 51.6% (active)
34 | COc1ccc(C(=O)NC2CCCc3c2cnn3-c2cccc(C)c2C)c(OC)n1 (stereo unspecified) | 62.1% (active)
35 | COc1ccc(C(=O)Nc2ccccc2C(=O)N/N=C/c2ccc(O)c(OC)c2)cc1 | 62.8% (active)
36 | CCOc1ccc(N(CC(=O)OC)S(=O)(=O)c2c(C)noc2C)cc1 | 1.95%
37 | CC(=O)n1cc([C@@H]2C=C(C(=O)N3CCN(Cc4ccc5c(c4)OCO5)CC3)O[C@H](OCc3ccc(CO)cc3)C2)c2ccccc21 | 49.4% (active)
38 | O=C(CC[C@H]1O[C@@H](n2ccc(=O)[nH]c2=O)[C@H](O)[C@@H]1O)N[C@H](Cc1ccccc1)C(=O)NCCCN1CCCC1=O | -13.5%
39 | COc1cc(C2CC(=O)Oc3cc(OC)c(OC)c(OC)c32)cc(OC)c1OC (stereo unspecified) | 3.9%
40 | Cc1ccc2nc(SCC(=O)Nc3cccc4ccccc34)nc(=O)n2c1 | -20.9%
41 | CN(C(=O)CN(CCO)CC(=O)N(C)C(C)(C)Cc1ccccc1)C(C)(C)Cc1ccccc1 | 86.5% (active)
42 | NC(=O)C1=C[C@@H](c2csc3ccccc23)C[C@@H](OCc2ccc(CO)cc2)O1 | 17.2%
43 | CCCCNC(=O)OC1CC2CC1[C@H]1CCCCN1C2=O (stereo partly specified) | -1.17%
44 | O=C(COC(=O)Cn1cnc2ccccc2c1=O)NCC12CC3CC(CC(C3)C1)C2 | -9.23%
45 | O=C(N[C@@H](Cc1ccccc1)C(=O)OCc1ccccc1)c1nc[nH]c1C(=O)N[C@@H](Cc1ccccc1)C(=O)OCc1ccccc1 | 15.8%
46 | O=c1[nH]c(-c2ccccc2)cn1C1CCN(Cc2ccc(-c3nc4ccc(F)cc4nc3-c3ccccc3)cc2)CC1 | 9.33%
47 | Cc1ccc(N/C(N)=N/c2nc(C(F)(F)F)cc(C(F)(F)F)n2)cc1 | 1.49%
48 | FC(F)(F)c1cccc(-c2nc3ccccc3n2C(c2ccccc2)c2nc3ccccc3[nH]2)c1 (stereo unspecified) | 18.4%
49 | CCOC(=O)C(C)N(c1ccccc1Cl)S(C)(=O)=O (stereo unspecified) | -3.03%
50 | Cc1cc(/C=N/NC(N)=O)c(C)n1C1CCCCC1 | -23.7%
51 | CN1/C(=C\C(=O)c2oc3ccccc3c2N)C(C)(C)c2ccccc21 | 51.5% (active)
